Here are results for seven compounds from ChEMBL document CHEMBL1131108, “Phenothiazine inhibitors of trypanothione reductase as potential antitrypanosomal and antileishmanial drugs” (J Med Chem, 1998).

For experiment [1], the species on record is Mus musculus. Put plainly: Effective dose against Leishmania donovani (Leishmania donovani) amastigotes in mouse peritoneal macrophages. It counts as functional. Conditions: read-out: ED50 (the source's name); call rule not given here. The gist of the method: (§1)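 Mouse peritoneal macrophages kept on chamber slides in RPMI 1640 with 10% heat-inactivated foetal calf serum, 37 °C, 5% CO2, and infected with L. donovani MHOM/ET/69/L82 amastigotes taken from infected hamster spleens. After 24 h, compounds were added in a 3-fold dilution series in quadruplicate for 5 days. Slides were methanol-fixed and Giemsa-stained, then scored for the proportion of infected macrophages.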

The species entered for experiment [2] is Mus musculus. Put plainly: Effective dose against Trypanosoma […]) trypomastigotes in mouse peritoneal macrophages. It is filed as functional. Conditions: read-out: ED50 (the source's name).
The target of experiment [3] is T1, Trypanothione reductase (Trypanosoma cruzi, UniProt P28593). The experiment in a line: Inhibitory activity against recombinant Trypanosoma cruzi (Trypanosoma cruzi) Trypanothione reductase. Conditions: read-out: I50. The gist of the method: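 Recombinant T. cruzi TR, overexpressed in E. coli JM109 and homogeneous by SDS-PAGE, was used at about 0.3 µg/mL. Assay at 25 °C in 0.02 M HEPES pH 7.25 with 0.15 M KCl, 1 mM EDTA, 0.12 mM trypanothione disulfide and 0.1 mM NADPH, read at 340 nm. I50 came from nonlinear least-squares fitting of velocity versus inhibitor concentration using the linear competitive inhibition equation.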

The species entered for experiment [4] is Mus musculus. The experiment in a line: Effective dose against Trypanosoma cruzi (Trypanosoma cruzi) trypomastigotes in mouse peritoneal macrophages. It is filed as functional. Conditions: read-out: ED50 (the source's name).
The target of experiment [5] is T2, Glutathione reductase, mitochondrial (Homo sapiens, UniProt P00390).
T2 sequence (P00390 whole entry): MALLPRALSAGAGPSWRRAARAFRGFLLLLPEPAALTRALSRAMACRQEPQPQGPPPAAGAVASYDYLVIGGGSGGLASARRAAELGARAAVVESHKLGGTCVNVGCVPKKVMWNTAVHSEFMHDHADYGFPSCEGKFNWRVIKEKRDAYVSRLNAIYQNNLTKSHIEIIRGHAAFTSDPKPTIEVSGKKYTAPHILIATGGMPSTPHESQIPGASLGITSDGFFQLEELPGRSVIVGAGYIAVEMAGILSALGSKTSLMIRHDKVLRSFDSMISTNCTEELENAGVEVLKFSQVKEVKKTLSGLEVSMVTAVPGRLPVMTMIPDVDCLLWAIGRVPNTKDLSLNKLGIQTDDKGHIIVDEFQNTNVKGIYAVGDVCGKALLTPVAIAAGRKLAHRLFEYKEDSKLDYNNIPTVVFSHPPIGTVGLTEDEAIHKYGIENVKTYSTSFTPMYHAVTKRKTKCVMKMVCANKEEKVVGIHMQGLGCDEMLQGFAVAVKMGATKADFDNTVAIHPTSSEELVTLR
Put plainly: Inhibitory activity against human erythrocyte glutathione reductase; '*' indicates No inhibition. The gist of the method:
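Enzyme was isolated from human erythrocytes and assayed spectrophotometrically at 340 nm under literature conditions. Compounds were tested up to 1 mM, or 0.1 mM where solubility was limited.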

The test system of experiment [6] is Trypanosoma brucei. The experiment in a line: Effective dose against Trypanosoma brucei) bloodstream form trypomastigotes; <3, >1. Conditions: read-out: ED50 (the source's name).
Experiment [7] concerns the target T1, Trypanothione reductase. Put plainly: Inhibitory activity against recombinant Trypanosoma cruzi (Trypanosoma cruzi) Trypanothione reductase; No inhibition at 1000 uM.
For experiment [8], the species on record is Mus musculus. The experiment in a line: Effective dose against […]; Toxic to the macrophages. It is filed as functional.
Experiment [9] deals with Trypanosoma brucei. The experiment in a line: Effective dose against Trypanosoma brucei) bloodstream form trypomastigotes in HMI-9 medium. Conditions: read-out: ED50 (the source's name).
Experiment [10] is filed under the species Mus musculus. The experiment in a line: Effective dose against Trypanosoma uM. It counts as functional.
The species named for experiment [11] is Mus musculus. Put plainly: Effective dose against Leishmania donovani (Leishmania donovani) amastigotes in mouse peritoneal macrophages; Range is 10-30 uM. It is filed as functional. Conditions: read-out: ED50 (the source's name). The gist of the method:
as §1

The structures appear in SMILES notation. pEC50, pIC50: −log10 of the molar value. A value given as a limit tells only on which side of the number the result lay.

T1 sequence (P28593 whole entry): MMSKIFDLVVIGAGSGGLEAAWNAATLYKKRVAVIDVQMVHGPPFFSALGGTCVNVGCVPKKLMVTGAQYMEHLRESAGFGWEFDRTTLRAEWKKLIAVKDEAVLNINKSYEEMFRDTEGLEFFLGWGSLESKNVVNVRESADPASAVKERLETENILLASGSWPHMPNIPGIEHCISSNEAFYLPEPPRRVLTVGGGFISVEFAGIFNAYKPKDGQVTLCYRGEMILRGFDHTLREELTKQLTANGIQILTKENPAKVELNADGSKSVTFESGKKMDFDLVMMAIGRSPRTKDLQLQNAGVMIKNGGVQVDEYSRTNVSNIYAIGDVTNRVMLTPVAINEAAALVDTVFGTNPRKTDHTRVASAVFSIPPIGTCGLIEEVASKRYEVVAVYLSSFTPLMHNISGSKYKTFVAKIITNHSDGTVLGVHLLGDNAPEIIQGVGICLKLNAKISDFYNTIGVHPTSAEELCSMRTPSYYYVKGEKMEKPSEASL

Regarding `C/C(=N\OCc1ccccc1)c1ccc2c(c1)N(CCCN(C)C)c1cc(Cl)ccc1S2`, the figures for the pEC50 in the experiment filed under Mus musculus [1], in the experiment filed under Mus musculus [2] and in the experiment listed under Mus musculus [4] were 5.17, 5.46 and < 4.52, respectively. Also, the pIC50 on Trypanothione reductase [3] was 3.70.
As to `NCCCN1c2ccccc2Sc2ccc(Cl)cc21` [NOR2-CHLORPROMAZINE], the pEC50 is 5.00 in the experiment listed under Mus musculus [1], 5.23 in the experiment filed under Mus musculus [4] and > 5.52 with Trypanosoma brucei [6]. Moreover, at Trypanothione reductase [3], the pIC50 was 3.86. In experiment [5], the I50 entry is recorded as “Not Active”.
In the case of `c1ccc2c(c1)Nc1ccccc1S2` [PHENOTHIAZINE], at Trypanothione reductase [7], the I50 result is recorded as “No inhibition”.
As to `C/C(=N/OCc1ccccc1)c1ccc2c(c1)N(CCCN(C)C)c1ccccc1S2`, the pEC50 was 4.78 in the experiment filed under Mus musculus [1], 5.81 in the experiment listed under Mus musculus [2] and < 4.52 in the experiment listed under Mus musculus [4]. In addition, the pIC50 at Trypanothione reductase [3] was 3.69.
Take `O=C(CCC(=O)N1c2ccccc2Sc2ccc(Cl)cc21)NNc1ccccc1`: the figures for the pEC50 in the experiment listed under Mus musculus [1] and in the experiment on Trypanosoma brucei [9] were 4.47 and 4.82, respectively. For the same compound, the pIC50 at Trypanothione reductase [3] was 3.82. The ED50 entry in the experiment filed under Mus musculus [8] was “Toxic”.
In the case of `CO/N=C(/C)c1ccc2c(c1)N(CCCN(C)C)c1ccccc1S2`, the pEC50 in the experiment listed under Mus musculus [1] and in the experiment filed under Mus musculus [4] was < 4.52 each time. In addition, in the experiment filed under Mus musculus [10], the ED50 turned out to be 10 µM. The pIC50 at Trypanothione reductase [3] was 3.45.
As to `CCCC(=O)c1ccc2c(c1)N(CCCN(C)C)c1ccccc1S2`, the pIC50 at Trypanothione reductase [3] is 3.52. For the same compound, the results for the pEC50 in the experiment listed under Mus musculus [4], in the experiment filed under Mus musculus [11] and with Trypanosoma brucei [9] were < 4.52, 5.00 and 5.49, respectively.
